The values that follow come from PubChem BioAssay AID651560 (Sanford-Burnham Center for Chemical Genomics, 2012).

Structures are written as SMILES. Out of some 360,000 compounds screened, about 820 (0.23%) were called active. Only a selection was taken, and actives are over-represented in it overall. Unmarked numbers belong to inactive results.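 Rule for the calls: active = compounds that cut the enzyme signal by at least half of the control window in the single-dose screen; inactive = the rest.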

The term inhibition denotes the drop in the measured response relative to a control, in per cent.

The target of this assay is Low molecular weight phosphotyrosine protein phosphatase (Homo sapiens) (UniProt P24666). Description: LMPTP phosphatase inhibitors, primary screen, biochemical, fluorescence intensity, uHTS (AID 651560).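 Note: plate controls were DMSO wells with enzyme plus substrate for no effect and substrate without enzyme for full effect.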 The settings on record: recombinant LMPTP-A, OMFP fluorogenic substrate, at 20 µM, stronger effect = higher value. Summed up: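 Test system: LMPTP-A phosphatase enzyme. Amount: LMPTP-A at 0.625 nM final in the reaction. Reagent: OMFP substrate, 400 µM final. Times: 50 min at room temperature. Signal: endpoint fluorescence intensity from OMFP dephosphorylation. Read-out basis: % inhibition. Benchmarks: no-enzyme and uninhibited controls.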
Low molecular weight phosphotyrosine protein phosphatase (Homo sapiens), sequence (P24666 whole entry, looked up): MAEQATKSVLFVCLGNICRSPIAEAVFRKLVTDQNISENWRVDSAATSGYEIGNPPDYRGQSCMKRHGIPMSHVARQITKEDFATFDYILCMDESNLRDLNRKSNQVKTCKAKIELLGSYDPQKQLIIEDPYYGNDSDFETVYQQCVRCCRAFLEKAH
As for `COc1ccc(CCNc2ncnc3c2nnn3Cc2ccccc2)cc1`, the inhibition was 1.88%.

Turning to `CCOc1cc2[nH]c(=S)n(Cc3ccc(C(=O)N4CCN(C)CC4)cc3)c(=O)c2cc1OCC`, the inhibition is 1.07%.

In the case of `Cn1c(=O)c2c(ncn2CC(=O)N/N=C/c2cn[nH]c2-c2ccc(F)cc2)n(C)c1=O`, the inhibition was -0.239%.

Regarding `CC(OC(=O)c1c(F)cccc1F)C(=O)NCCC1=CCCCC1` (centres undefined), the inhibition is 0.59%.

On to `CCOC(=O)C1(CC2CCCCO2)CCN(Cc2nc(-c3cccs3)oc2C)CC1` (centres undefined), for which the inhibition is 0.186%.

Regarding `O=C(c1ccccc1)c1ccc2nc(N3CCCCC3)c3nncn3c2c1`, the inhibition is 2.58%.

As for `COC(=O)c1sc(C(F)(F)F)c(-c2ccccc2)c1S(=O)(=O)N(C)C`, the inhibition was -0.149%.

Regarding `O=C(NN=Cc1ccccc1O)NN=Cc1ccccc1O`, the inhibition was 61.8% (active).

As for `COc1cccc(N(C(=O)c2ccn[nH]2)C2(C(=O)Nc3c(C)cccc3C)CCCCC2)c1`, the inhibition was -0.749%.

For the molecule `Cc1ccc(C(=O)N/C(=C\c2ccco2)C(=O)N2CCSCC2)cc1C`, the inhibition is -0.858%.

As for `CN1CCN(Cc2c(C(=O)N3CCc4ccccc4C3)nc3ccc(Cl)cn23)CC1`, the inhibition is -1.43%.

`Cc1cc(F)ccc1NC(=O)C(C)n1c2ccccc2c2nc(=O)cc(C)n21` (centres undefined): the inhibition is -1.13%.

`CS(=O)(=O)N1CCCCC1c1cc(C(=O)NCc2ccccc2)no1` (centres undefined): the inhibition was -1.43%.

Turning to `CCSc1nc(=S)n(CC)c(C)c1C(C)=O`, the inhibition was -0.754%.

As for `CCSc1nc2c(c(=O)[nH]1)C(c1cccnc1)C(C(=O)OC(C)C)=C(C)N2` (centres undefined), the inhibition was -1.3%.

`COc1cnc(SCc2ccc(Cl)c(Cl)c2)nc1Cl`: the inhibition was 3.06%.

Regarding `Cc1cccc(C)c1NC1=NC(=S)N(c2ccc(N(C)C)cc2)C1(C)C`, the inhibition was -0.864%.

As to `COc1ccc(Br)cc1/C=N/Nc1ccc(S(=O)(=O)Nc2ccccc2C(=O)O)cc1[N+](=O)[O-]`, the inhibition was 71.1% (active).

For the molecule `O=C(c1cc(-c2ccco2)nc2ccccc12)N(Cc1nnc(-c2ccc(Cl)cc2)o1)C1CC1`, the inhibition is 3%.

Turning to `Cc1ccc(C(=O)O)cc1-c1ccc(/C=C2\SC(=O)N(CC(=O)Nc3ccc4c(c3)OCO4)C2=O)o1`, the inhibition was 61.2% (active).

Consider `CCCNS(=O)(=O)c1ccc(CCC(=O)NCc2cccnc2)cc1`, for which the inhibition was -0.651%.

`CN(C)C(=O)Cn1c(=O)n(S(=O)(=O)c2ccccc2)c2ccccc21`: the inhibition is -0.0726%.

Consider `O=C1c2ccccc2C(Nc2ccc3c(c2)OCCO3)N1Cc1ccco1` (centres undefined), for which the inhibition is 0.866%.

On to `FC(F)(F)c1ccc2c3n(nc2c1)CCN=C3c1ccc(Cl)cc1`, for which the inhibition was -0.582%.

For the molecule `O=C(COc1ccc(Cl)cc1Cl)NCCCNC(=O)c1cnccn1`, the inhibition is -0.724%.

In the case of `COC(=O)C(C)C1Sc2ccccc2NC1=O` (centres undefined), the inhibition was 0.652%.

For `O=C(CCCOc1ccccc1)NNC(=O)c1ccc(Cl)cc1`, the inhibition was -0.0475%.

For the molecule `CCCc1nc(-c2cc3cc(C)ccc3[nH]c2=O)no1`, the inhibition was -2.23%.

For the molecule `CC1C(=O)N(Cc2cn(CC3CCCCC3)nn2)CCS(=O)(=O)N1Cc1ccc(-c2cccc(N(C)C)c2)cc1` (centres undefined), the inhibition is 2.27%.

For `COc1ccc(Cc2cc(-c3ccc(F)cc3)n[nH]c2=O)cc1`, the inhibition was 0.445%.

As for `Cc1ccc(S(=O)(=O)N2[C@@H](c3ccc(Br)cc3)C(C(=O)O)=C[C@H]2CC2CCCC2)cc1`, the inhibition is 0.284%.

In the case of `COC(=O)c1c(NC(=O)CN(c2ccc(C)c(C)c2)S(C)(=O)=O)sc2c1CCCC2`, the inhibition was 1.37%.

As for `Cc1csc(NC(=O)CSc2nnc(-c3cccnc3)o2)n1`, the inhibition is -0.391%.

As to `CCCCNC(=O)Cn1nc(C)c(S(=O)(=O)N2CCOCC2)c1C`, the inhibition is -0.848%.

As to `O=c1ccc2c(-c3ccccc3S(=O)(=O)O)c3ccc(O)c(O)c3oc-2c1O`, the inhibition is 58.1% (active).

With `Nc1ccc2nc3c(=O)[nH]c(=S)[nH]c3nc2c1`, the inhibition is 85% (active).

Turning to `CCN(CC)C(=O)CS(=O)CC(=O)Nc1cc(OCCOC)c(Cl)cc1Cl` (centres undefined), the inhibition was -0.0342%.

Regarding `O=C(CSc1ccc([N+](=O)[O-])cn1)Nc1ccc(N2CCOCC2)cc1`, the inhibition is -0.239%.

Turning to `O=C(CSc1ccc(-c2ccccn2)nn1)Nc1ccccc1`, the inhibition was 0.337%.

Turning to `Cc1nc(CC(=O)NNS(=O)(=O)c2ccc(F)c(Cl)c2)cs1`, the inhibition was -1.65%.

For `COc1ccc(C#Cc2c(-c3ccc(OC)cc3)oc3ccc(-c4ccc5c(c4)OCO5)cc23)cc1`, the inhibition was 0.696%.

With `OCCC#Cc1ccc(CN2CCN(Cc3ccsc3)C(CCO)C2)cc1` (centres undefined), the inhibition is 1.89%.

Regarding `Cn1ccc(=Nc2ccc(NC(=O)c3ccc(N=c4ccn(C)c5ccc([N+](=O)[O-])cc45)cc3)cc2)cc1`, the inhibition was 78% (active).

Take `COc1cc(Cl)c(C)cc1NC(=O)[C@@H]1CCCN1C(=O)c1cccs1`: the inhibition was -1.01%.

For `C[C@H]1CN([C@@H](C)CO)S(=O)(=O)c2ccc(-c3cccc(F)c3)cc2O[C@@H]1CN(C)C`, the inhibition is -1.08%.

As for `Cn1c(SCC(=O)Nc2ccc(Cl)cc2)nc(O)cc1=O`, the inhibition is -0.456%.

Turning to `O=C(Nc1cccnc1)c1cc2cc(Br)ccc2oc1=O`, the inhibition was 45.7%.

For the molecule `COc1ccc(OC)c(Nc2nc(-c3ccc(O)c(O)c3)cs2)c1`, the inhibition is 62.5% (active).

In the case of `Cc1ncc([N+](=O)[O-])n1CCOC(=O)c1ccc(Br)cc1`, the inhibition was -0.676%.

As for `COc1ccccc1OCCNC(=O)C(CCSC)NC(=O)COc1ccccc1` (centres undefined), the inhibition was -1.42%.

Regarding `CC(C)(Oc1ccc(Cl)cc1)C(=O)OCC(=O)NCCc1ccc(S(N)(=O)=O)cc1`, the inhibition is -0.949%.

For `CN(CC(=O)Nc1ccc(Cl)cc1)C(=O)CNC(=O)c1ccc2ccccc2c1`, the inhibition is 0.862%.

Consider `CCN1CCN(c2ccc(S(=O)(=O)N3CCCCC3)cc2NC(=O)Cc2c(Cl)cccc2Cl)CC1`, for which the inhibition was 1.2%.

For `C[C@H](CO)N1C[C@H](C)[C@H](CN(C)C(=O)Nc2ccc3c(c2)OCO3)Oc2ncc(Br)cc2C1=O`, the inhibition is -2.87%.

`CCC(C)N(C(=O)COC(=O)c1nc(Cl)ccc1Cl)C1CCS(=O)(=O)C1` (centres undefined): the inhibition was -0.848%.

Consider `CCC(C)c1ccccc1NC(=O)CN(C)CC(=O)Nc1ccccc1SC` (centres undefined), for which the inhibition was -7.1%.

On to `CN(C)c1cccc(C(=O)N2CCC(n3nccc3NC(=O)C3CCOC3)CC2)c1` (centres undefined), for which the inhibition was -1.94%.

For `CCc1ccc(CCC(=O)Nc2ccc(S(N)(=O)=O)cc2)o1`, the inhibition was -1.91%.

Consider `O=C(Cn1cnc2c(nnn2-c2ccccc2)c1=O)N1CCC(Cc2ccccc2)CC1`, for which the inhibition is 1.23%.

With `COc1cc(CCN=Cc2ccccc2O)c([N+](=O)[O-])cc1OC`, the inhibition was 0.174%.

For the molecule `N#Cc1cc([N+](=O)[O-])ccc1Oc1cccc(/C=N/NC(=O)c2ccc(Cl)cc2)c1`, the inhibition was 0.464%.

For the molecule `C=CCn1c(Oc2ccc(C(=O)OC)cc2)nc2c1c(=O)n(C)c(=O)n2C`, the inhibition is -1.9%.

Regarding `COc1ccc(NC(=O)c2cc(=O)[nH]c3ccccc23)cc1S(=O)(=O)N1CCOCC1`, the inhibition is -0.651%.

Turning to `COC(=O)CN1C(C)=Nc2ccc(Br)cc2C1c1ccccc1` (centres undefined), the inhibition is -0.193%.

On to `Cc1cc2c(cc1C)N(C(=O)CN1C(=O)c3ccccc3C1=O)C(C)(C)c1ssc(=S)c1-2`, for which the inhibition is 2.43%.

With `C/C(=N\Nc1ccc(S(N)(=O)=O)cc1[N+](=O)[O-])c1cccs1`, the inhibition was 57.1% (active).

Consider `CCS(=O)(=O)N1Cc2ccccc2CC1C(=O)Nc1ccc(OC)cc1OC` (centres undefined), for which the inhibition was -0.419%.

On to `CC1(C)CC(=O)C2=C(C1)N=C1SCCC(=O)N1C2c1ccc(C(F)(F)F)cc1` (centres undefined), for which the inhibition was 0.279%.

As for `CCOP(=O)(OCC)C(Nc1cccc(C)c1)c1ccc(F)cc1` (centres undefined), the inhibition is 0.494%.

As to `Cc1[nH]c(N)nc(=S)c1CCCNc1ccccc1`, the inhibition was 4.94%.

Take `CCOc1ccc(OCC)c(NC(=O)CSc2nnc(Cn3cnc4ccccc43)n2C)c1`: the inhibition was -0.816%.

As for `Cn1c(=O)c(=O)n(C)c2cc(S(=O)(=O)CCC(=O)N3CCCCC3)ccc21`, the inhibition was -0.491%.

Consider `O=C(Nc1cc(S(=O)(=O)N2CCOCC2)ccc1N1CCOCC1)c1c(F)cccc1Cl`, for which the inhibition is -0.613%.

For the molecule `NS(=O)(=O)c1ccc(NC(=S)NNC(=O)c2cccs2)cc1`, the inhibition was -0.673%.

Regarding `C#CCN(N(C)c1ncc(C(F)(F)F)cc1Cl)S(=O)(=O)c1ccc2ccccc2c1`, the inhibition was 5.44%.

Take `CCN([C@H](CO)C(C)C)S(=O)(=O)c1ccccc1Br`: the inhibition is -1.46%.

For `Cc1ccc(S(=O)(=O)N[C@@H](Cc2ccccc2)C(=O)N2CCC(C(=O)N[C@H](C(=O)O)C(C)O)CC2)cc1` (some centres undefined), the inhibition was -1.25%.

Regarding `O=C(COC(=O)c1ccc([N+](=O)[O-])o1)NC12CC3CC(CC(C3)C1)C2`, the inhibition is 1.22%.

Regarding `CCC1CCCCN1C(=O)CSc1nc(C)cc(C)n1` (centres undefined), the inhibition was -0.356%.

Take `CCOC(=O)N1CCN(C(=S)Nc2ccc(C)cc2C)CC1`: the inhibition was -1.47%.

In the case of `O=C(COc1ccc(/C=N/NC(=O)c2ccc(O)cc2)cc1)Nc1ccc([N+](=O)[O-])cc1`, the inhibition is 71.4% (active).

As for `CC1CCN(C(=S)c2cccc(O)c2)CC1`, the inhibition was 0.643%.

Regarding `COc1cccc(CNc2nc(NCc3cccs3)nc3ccsc23)c1`, the inhibition was 27%.

In the case of `CCOC(=O)c1sc2nc(C)nc(SCC(N)=O)c2c1C`, the inhibition is -0.32%.

For `O=C(NNC(=O)c1ccc2ccccc2c1)c1ccc(Cl)cc1`, the inhibition is 49.6% (active).

For the molecule `COc1cc(OC)cc(/C(N)=N/O)c1`, the inhibition was 0.166%.

With `O=C(CN1CCN(C(=O)c2ccco2)CC1)Nc1ccc2c(c1)OCO2`, the inhibition was -0.639%.

`COCCNc1nc(NCc2ccc(NC(C)=O)cc2)c2sccc2n1`: the inhibition was 51.4% (active).

For `O=c1cc(CO)oc(C(Nc2cccc([N+](=O)[O-])c2)c2ccccn2)c1O` (centres undefined), the inhibition is -1.69%.
